# Laboratory results from ChEMBL document CHEMBL3861972, “Actinomadurol, an Antibacterial Norditerpenoid from a Rare Actinomycete, Actinomadura sp. KC 191” (J Nat Prod, 2016).
# Legend:
# Staphylococcus aureus = assay: Antibacterial activity against Staphylococcus aureus ATCC 6538p after 24 hrs by serial two fold dilution method; assay type: functional
# Summary of the method: (§1)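 Broth microdilution MIC. Bacteria grown overnight in LB broth at 37 °C, harvested by centrifugation and washed twice in sterile distilled water. Compound DMSO stocks were diluted in Standard method broth to give serial 2-fold dilutions from 100 to […] μg/mL. About 10^5 cfu/mL of test bacteria were added per well, and plates were incubated 24 h at 37 °C.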
# Aspergillus fumigatus = assay: Antifungal activity against Aspergillus fumigatus; assay type: functional
# [1] = Antifungal activity against Trichophyton rubrum; assay type: functional
# [2] = Antifungal activity against Trichophyton mentagrophytes; assay type: functional
# Bacillus spizizenii = assay: Antibacterial activity against Bacillus subtilis ATCC 6633 after 24 hrs by serial two fold dilution method; assay type: functional; conditions: ATCC 6633, 24 h; summary of the method: as §1
# Kocuria rhizophila = assay: Antibacterial activity against Kocuria rhizophila NBRC 12708 after 24 hrs by serial two fold dilution method; assay type: functional; conditions: NBRC 12708, 24 h; summary of the method: as §1
# Proteus hauseri = assay: Antibacterial activity against Proteus hauseri NBRC 3851 after 24 hrs by serial two fold dilution method; assay type: functional; conditions: NBRC 3851, 24 h; summary of the method: as §1
# [3] = Antibacterial activity against Salmonella enterica ATCC 14028 after 24 hrs by serial two fold dilution method; assay type: functional; conditions: ATCC 14028, 24 h; summary of the method: as §1
# Escherichia coli = assay: Antibacterial activity against Escherichia coli ATCC 25922 after 24 hrs by serial two fold dilution method; assay type: functional; conditions: ATCC 25922, 24 h; summary of the method: as §1
# [4] = Growth inhibition of human A549 cells; assay type: functional, cell-based
# [5] = Growth inhibition of human HCT116 cells; assay type: functional, cell-based; conditions: HCT-116
# [6] = Growth inhibition of human SNU638 cells; assay type: functional, cell-based; conditions: SNU-638
# [7] = Growth inhibition of human SKHEP1 cells; assay type: functional, cell-based; conditions: SK-HEP1
# [8] = Growth inhibition of human MDA-MB-231 cells; assay type: functional, cell-based
# [9] = Growth inhibition of human K562 cells; assay type: functional, cell-based
# Candida albicans = assay: Antifungal activity against Candida albicans; assay type: functional
SMILES,MIC (Staphylococcus aureus) [µg/mL],MIC (Aspergillus fumigatus) [µg/mL],MIC [1] [µg/mL],MIC [2] [µg/mL],MIC (Bacillus spizizenii) [µg/mL],MIC (Kocuria rhizophila) [µg/mL],MIC (Proteus hauseri) [µg/mL],MIC [3] [µg/mL],MIC (Escherichia coli) [µg/mL],IC50 [4] [µg/mL],IC50 [5] [µg/mL],IC50 [6] [µg/mL],IC50 [7] [µg/mL],IC50 [8] [µg/mL],IC50 [9] [µg/mL],MIC (Candida albicans) [µg/mL]
C=C[C@]1(C)CCC2=C(C1)C(=O)C[C@H]1C(CO)=CC(=O)[C@@H](O)[C@]21C,> 100,> 100,> 100,> 100,> 100,> 100,> 100,> 100,> 100,> 100,> 100,> 100,> 100,> 100,> 100,> 100
CC1(C)S[C@@H]2[C@H](NC(=O)[C@H](N)c3ccccc3)C(=O)N2[C@H]1C(=O)O [AMPICILLIN],3.12,–,–,–,1.56,0.79,1.56,3.12,6.25,–,–,–,–,–,–,–
C=C[C@]1(C)CCC2=C(C1)[C@H](O)C[C@H]1C(CO)=CC(=O)[C@@H](O)[C@]21C,0.78,> 100,> 100,> 100,1.56,0.39,0.78,3.12,> 100,> 100,> 100,> 100,> 100,> 100,> 100,> 100
